Experimental data taken from publication PMC3470735 (Nuclear medicine and biology, 2012).
Entries after “also recorded” stand apart in the source; their conditions may differ.

Legend:
[1] = Biodistribution of 64Cu-labeled BFCs in female SCID mice; assay type: in vivo; conditions: for radioactivity in blood (%ID/g): 24 h post-injection; for decrease of %ID/g in kidney by 24 h: by 24 h relative to 1 h
Method in brief: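 Female SCID mice, n = 4/group, received 64Cu-labeled chelator (0.74 MBq in 100 μL saline) by tail-vein injection; labeling was done in 0.1 M NH4OAc, pH 5.5. At 1, 4 and 24 h, mice were anesthetized with 1-2% isoflurane and killed by cervical dislocation. Blood, lung, liver, spleen, pancreas, kidney, muscle and bone were weighed and gamma-counted. %ID/g was decay-corrected and normalized to tissue weight.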

[2] = Complexation kinetics with Cu; assay type: physicochemical; conditions: ligand 1 mM, Cu(II) 7 μM, AAIII 14 μM, 0.15 M NH4OAc pH 5.0, room temperature, 1 h
Method in brief: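 Cu(II)–Arsenazo III reagent made in metal-free 0.15 M NH4OAc, pH 5.0 (14 μM AAIII, 7 μM Cu(II)), kept in the dark and stirred 2 h to equilibrate. Instrument zeroed against AAIII alone. Test compound was added from a 1 mM solution into the Cu(II)–AAIII cells at room temperature. A610 was read every 30 s for 1 h and compared with Cu(II)–AAIII alone.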

[3] = cited from earlier work
[4] = In vitro rat serum stability of 64Cu-labeled chelators; assay type: in vitro ADME; conditions: 37 °C, 48 h incubation, TLC
Method in brief: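 Chelator was labeled with 64Cu in 0.1 M NH4OAc, pH ~5.5. Labeled complex (10 μL, ~3.7 MBq) was added to 90 μL rat serum at 37 °C. Aliquots taken at 1, 2, 4, 24 and 48 h were run on C-18 TLC in 10% NH4OAc:MeOH (3:7), and percent 64Cu still bound was determined.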

Row | SMILES | radioactivity in blood (%ID/g) [1] [%ID/g] | decrease of %ID/g in kidney by 24 h [1] [%] | complexation kinetics with Cu(II) [2] | stability of 64Cu complex in rat serum [3] | percentage of intact 64Cu complex in rat serum [4] [%]
1 | O=C(O)CNC(Cc1ccc([N+](=O)[O-])cc1)CN1CCN(CC(=O)O)CCN(CC(=O)O)CC1 (stereo not shown) [C-NE3TA, 4-carboxymethyl-7-[2-(carboxymethyl-amino)-3-(4-nitro-phenyl)-propyl]-[1,4,7]triazonan-1-yl-acetic acid] | 0.18 ± 0.06 | 60 | formed complexes with Cu(II) almost immediately; also recorded: rapidly formed complexes with Cu(II) |  | 
2 | O=C(O)CN1CCN(CCN(CC(=O)O)Cc2ccc([N+](=O)[O-])cc2)CCN(CC(=O)O)CC1 [N-NE3TA, 4-carboxymethyl-7-[2-[carboxymethyl-(4-nitro-benzyl)-amino]-ethyl]-[1,4,7]triazonan-1-yl-acetic acid] | 0.13 ± 0.06 | 60 | formed complexes with Cu(II) almost immediately; also recorded: rapidly formed complexes with Cu(II) |  | 
3 | O=C(O)CNCCN1CCN(CC(=O)O)CCN(CC(=O)O)CC1 [NE3TA] |  |  |  | high stability | 
4 | Nc1ccc(CC2CN(CC(=O)O)CCN(CC(=O)O)CCN(CC(=O)O)CCN2CC(=O)O)cc1 (stereo not shown) [p-NH2-Bn-DOTA, 2-(4-aminobenzyl)-1,4,7,10-tetraazacyclododecane-1,4,7,10-tetraacetic acid, reference compound] | 0.47 ± 0.17 |  |  |  | 93.9
5 | Nc1ccc(C[C@H]2CN(CC(=O)O)CCN(CC(=O)O)CCN2CC(=O)O)cc1 [p-NH2-Bn-NOTA, S-2-(4-aminobenzyl)-1,4,7-triazacyclononane-1,4,7-triacetic acid] |  |  |  |  | 97.9
